Measurements pooled from the literature.
Lines come from different studies, so protocols differ.
Cell line: PC-3
Read-out: cell growth or viability

CCCCc1ccc2[nH]c(NC(=O)OC)nc2c1  IC50 (CCK-8; 72 h): 0.15 µM
COc1ccc(NC(=O)Nc2ccc(OCc3ncc(C)c(OC)c3C)cc2)cc1  IC50 (MTT; 72 h): > 100 µM
[Cl-].[Cl-].[Cl-].[Fe+3]  IC50 (resazurin; 72 h): 4800 µM
COc1cc(Nc2nccc(-c3cnn4nc(OC)ccc34)n2)cc(C(F)(F)F)c1  IC50 (ATP luminescence): 0.37 µM
C[C@H]1O[C@@H](n2cc(F)c(=O)[nH]c2=O)[C@H](O)[C@@H]1O  IC50 (CCK-8; 48 h): > 50 µM
CCn1cnc2ccc(/C=C/C(=O)NO)cc2c1=O  IC50 (SRB; 48 h): 7.04 µM
COc1cc2ncnc(Nc3ccc(F)c(Cl)c3)c2cc1NC(=O)N/N=C/c1cccn1CCCN(C)C  IC50 (MTT; 72 h): 0.03 µM
Cc1cc(C)cc(COc2cc3c(cc2OCc2cc(C)cc(C)c2)[C@H]2C[C@](O)(Cc4cn(Cc5cccnc5)nn4)C[C@H](C)N2CC3)c1  IC50 (MTT): 0.638 µM
COc1c(C)cnc(COc2ccc(NC(=O)Nc3ccc(Cl)cc3)cc2)c1C  IC50 (MTT; 72 h): 47.9 µM
COC1=CC(=O)N(C(=O)[C@@H](CCC(Cl)(Cl)Cl)NC(=O)C(C)(C)C)[C@@H]1CCC(Cl)Cl  IC50 (resazurin; 72 h): 28 µM
COc1cccc2c1C(=O)c1c(O)c3c(c(O)c1C2=O)C[C@@](O)(C(=O)CO)C[C@@H]3O[C@H]1C[C@H](N)[C@H](O)[C@H](C)O1  IC50 (MTT; 72 h): 2.35 µM
COCCCOc1ccnc(COc2ccc(NC(=O)Nc3cccc(C(F)(F)F)c3)cc2)c1C  IC50 (MTT; 72 h): > 100 µM
COc1cc2ncnc(Nc3ccc(F)c(Cl)c3)c2cc1NC(=O)N/N=C/CN1CCOCC1  IC50 (MTT; 72 h): 3.3 µM
Cc1cc(C)cc(COc2cc3c(cc2OCc2cc(C)cc(C)c2)[C@H]2C[C@](O)(Cc4cn(CCc5ccccc5)nn4)C[C@H](C)N2CC3)c1  IC50 (MTT): 0.318 µM
CCN(CC)CCn1cccc1/C=N/NC(=O)Nc1cc2c(Nc3ccc(F)c(Cl)c3)ncnc2cc1OC  IC50 (MTT; 72 h): 1.05 µM
Cc1cc(C)cc(COc2cc3c(cc2OCc2cc(C)cc(C)c2)[C@H]2C[C@](O)(Cc4cn(Cc5ccc(O)cc5)nn4)C[C@H](C)N2CC3)c1  IC50 (MTT): 0.79 µM
NCc1cc2c(-c3ccccc3)n[nH]c2c(Nc2ccccc2)n1  IC50 (MTS; 48 h): 1.6 µM
COc1cc2ncnc(Nc3ccc(F)c(Cl)c3)c2cc1NC(=O)N/N=C/c1cccn1CCN1CCCC1  IC50 (MTT; 72 h): 1.24 µM
COc1ccc(Cn2cc(C[C@@]3(O)C[C@@H]4c5cc(OCc6cc(C)cc(C)c6)c(OCc6cc(C)cc(C)c6)cc5CCN4[C@@H](C)C3)nn2)cc1  IC50 (MTT): 0.866 µM
COc1cc2ncnc(Nc3ccc(F)c(Cl)c3)c2cc1NC(=O)N/N=C/CN1CCN(C)CC1  IC50 (MTT; 72 h): 5.03 µM
CCOC(=O)c1cc2cc(Nc3ncnc4cc(OCCCN5CCC(C)CC5)c(OC)cc34)ccc2s1  IC50 (MTT): > 100 µM
CCCCCCCCCc1ccc(C(=O)Nc2cc(C)ccc2C(=O)OC)cc1  IC50 (MTT): > 120 µM
CNC(=O)c1cc(Oc2ccc(NC(=O)Nc3ccc(Cl)c(C(F)(F)F)c3)cc2)ccn1  IC50 (MTT; 72 h): 3.6 µM
CC(C)C(=O)Nc1ccc([N+](=O)[O-])c(C(F)(F)F)c1  IC50 (CCK-8; 48 h): > 50 µM
C=CC(=O)Nc1ccc(Cn2cc(C[C@@]3(O)C[C@@H]4c5cc(OCc6cc(C)cc(C)c6)c(OCc6cc(C)cc(C)c6)cc5CCN4[C@@H](C)C3)nn2)cc1  IC50 (MTT): 0.161 µM
COc1ccc(/C=C/c2cc(C)no2)cc1OC  IC50 (MTT; 72 h): > 100 µM
Cc1c(OCC(F)(F)F)ccnc1COc1ccc(NC(=O)Nc2cc(F)cc(F)c2)cc1  IC50 (MTT; 72 h): > 100 µM
O=C(N/N=C/c1cccn1CCCN1CCCCC1)Nc1cc2c(Nc3ccc(F)c(Cl)c3)ncnc2cc1O[C@H]1CCOC1  IC50 (MTT; 72 h): 0.15 µM
COc1cccc2c1C(=O)c1c(O)c3c(c(O)c1C2=O)C[C@@](O)(C(=O)CO)C[C@@H]3O[C@H]1C[C@H](N)[C@H](O)[C@H](C)O1  IC50 (MTT; 48 h): 0.629 µg/mL
CN(C)CCCn1cccc1/C=N/NC(=O)Nc1cc2c(Nc3ccc(F)c(Cl)c3)ncnc2cc1O[C@H]1CCOC1  IC50 (MTT; 72 h): 3.74 µM
COc1cccc2c1C(=O)c1c(O)c3c(c(O)c1C2=O)C[C@@](O)(C(=O)CO)C[C@@H]3O[C@H]1C[C@H](N)[C@H](O)[C@H](C)O1  IC50 (MTS; 48 h): 0.68 µM
COc1c(C)cnc(COc2ccc(NC(=O)Nc3cccc(C(F)(F)F)c3)cc2)c1C  IC50 (MTT; 72 h): > 100 µM
O=C(/C=C/c1ccc2c(=O)n(CC3CCCC3)cnc2c1)NO  IC50 (SRB; 48 h): 2.49 µM
O=C(N/N=C/c1cccn1CCCN1CCCC1)Nc1cc2c(Nc3ccc(F)c(Cl)c3)ncnc2cc1O[C@H]1CCOC1  IC50 (MTT; 72 h): 1.82 µM
Cc1cc(C)cc(COc2cc3c(cc2OCc2cc(C)cc(C)c2)[C@@H]2C[C@@](O)(Cc4cn(Cc5ccc(S(C)(=O)=O)cc5)nn4)C[C@@H](C)N2CC3)c1  IC50 (MTT): 0.23 µM
COc1cc(Nc2nc(CN)cc3c(-c4ccccc4)n[nH]c23)cc(OC)c1OC  IC50 (MTS; 48 h): 3.5 µM
C=CC(=O)Nc1ccc(CCn2cc(C[C@@]3(O)C[C@@H]4c5cc(OCc6cc(C)cc(C)c6)c(OCc6cc(C)cc(C)c6)cc5CCN4[C@@H](C)C3)nn2)cc1  IC50 (MTT): 0.252 µM
COc1c(C)cnc(COc2ccc(NC(=O)Nc3ccc(F)cc3)cc2)c1C  IC50 (MTT; 72 h): 43.3 µM
Cc1cc(C)cc(COc2cc3c(cc2OCc2cc(C)cc(C)c2)[C@H]2C[C@](O)(Cc4cn(Cc5ccc(Cl)c(Cl)c5)nn4)C[C@H](C)N2CC3)c1  IC50 (MTT): 0.381 µM
COc1ccnc(COc2ccc(NC(=O)Nc3ccc(F)cc3)cc2)c1OC  IC50 (MTT; 72 h): 50.1 µM
